Laboratory results from ChEMBL document CHEMBL1128333, “Derivatives of cis-2-amino-8-hydroxy-1-methyltetralin: mixed 5-HT1A-receptor agonists and dopamine D2-receptor antagonists” (J Med Chem, 1995).

How the values were obtained:
[1] = molecular target: T1, 5-hydroxytryptamine receptor 1A (Rattus norvegicus, UniProt P19327); assay: Binding affinity for 5-hydroxytryptamine 1A receptor in rat brain tissue using [3H]8-OH-DPAT as radioligand; format: tissue-based
T1 sequence (P19327 whole entry): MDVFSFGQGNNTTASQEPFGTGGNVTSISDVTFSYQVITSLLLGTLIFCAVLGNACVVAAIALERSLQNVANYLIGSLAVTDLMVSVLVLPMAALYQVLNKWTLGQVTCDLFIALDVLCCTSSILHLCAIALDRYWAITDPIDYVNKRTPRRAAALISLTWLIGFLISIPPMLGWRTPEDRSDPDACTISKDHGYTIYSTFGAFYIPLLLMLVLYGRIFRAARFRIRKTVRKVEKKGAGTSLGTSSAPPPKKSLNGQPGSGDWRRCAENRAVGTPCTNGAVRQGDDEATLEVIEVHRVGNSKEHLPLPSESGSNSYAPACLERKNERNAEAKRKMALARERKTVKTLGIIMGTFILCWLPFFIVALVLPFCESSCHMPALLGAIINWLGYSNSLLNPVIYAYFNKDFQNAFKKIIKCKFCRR
Summary of the method: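 Membranes from male Sprague–Dawley rat cortex plus hippocampus, homogenized in 50 mM Tris-HCl with 4.0 mM CaCl2 and 5.7 mM ascorbic acid, pH 7.5, and preincubated 10 min at 37 °C with 10 μM pargyline. Assay used 5 mg/mL tissue and 2 nM [3H]-8-OH-DPAT, 10 min at 37 °C. Nonspecific binding was defined with 10 μM 5-HT. Bound ligand was separated on GF/B filters and counted; data were fitted by nonlinear regression.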

Rattus norvegicus [2] = assay: Cage leaving response was studied in rats after subcutaneous administration of 32 uM/Kg of compound; 2/5; format: functional
Rattus norvegicus [3] = assay: Change in body temperature in rats after subcutaneous administration; format: functional
Summary of the method: (§1)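 Rectal temperature was taken with an electrical thermometer, probe inserted 3.5 cm, before and 30 min after sc injection in 0.9% NaCl. Values are the change from the preinjection reading, analysed by Tukey HSD versus saline-treated rats. Male Sprague–Dawley rats, 260–310 g.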

Rattus norvegicus [4] = organism: Rattus norvegicus; assay: 5-HIAA (5-Hydroxyindoleacetic acid) content of rat hippocampus reflecting 5-HT metabolism and turnover; format: functional; design: concentration or dose not given beside the values
Summary of the method: (§2)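 Male Sprague–Dawley rats (260–310 g) received compound sc in 0.9% NaCl; saline controls. Rats were decapitated 35–45 min post-injection, and hippocampus and striatum were dissected and frozen. Tissue was homogenized in 0.1 M perchloric acid with α-methyl-5-hydroxytryptophan as internal standard, centrifuged and filtered, then analysed by HPLC-EC at 0.85 V (mobile phase pH 2.69, 35 °C). Values are percent of control, mean ± SEM.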

Rattus norvegicus [5] = organism: Rattus norvegicus; assay: 5-HT content of rat hippocampus reflecting 5-HT metabolism and turnover; format: functional; design: concentration or dose not given beside the values; summary of the method: as §2
Rattus norvegicus [6] = organism: Rattus norvegicus; assay: DA (dopamine) content of rat striatum reflecting DA metabolism and turnover; format: functional; summary of the method: as §2
Rattus norvegicus [7] = organism: Rattus norvegicus; assay: DOPAC (3,4-dihydroxyphenylacetic acid) content of rat striatum reflecting DA metabolism and turnover; format: functional; design: concentration or dose not given beside the values; summary of the method: as §2
Rattus norvegicus [8] = organism: Rattus norvegicus; assay: HVA (Homovanillic acid)content of rat striatum reflecting DA metabolism and turnover; format: functional; design: concentration or dose not given beside the values
Rattus norvegicus [9] = assay: Flat body posture behavior was studied in rats after subcutaneous administration of 32 uM/Kg of compound; 0/5; format: functional
Rattus norvegicus [10] = assay: Forepaw treading (FPT) behavior was studied in rats after subcutaneous administration of 32 uM/Kg of compound; 0/5; format: functional
Rattus norvegicus [11] = organism: Rattus norvegicus; assay: Ratio of serotonin turnover (5HIAA to 5-HT) in rat brain hippocampus compared to control; format: functional; summary of the method: as §2
Rattus norvegicus [12] = organism: Rattus norvegicus; assay: Ratio of turnover (DOPAC to DA) in rat brain striatum compared to control.; format: functional; summary of the method: as §2
D(2) dopamine receptor = D(2) dopamine receptor (Homo sapiens, UniProt P14416); assay: In vitro binding affinity towards human Dopamine receptor D2A was determined in mouse fibroblast LtK cells using [3H]raclopride; format: cell-based
Sequence of D(2) dopamine receptor (P14416 whole entry): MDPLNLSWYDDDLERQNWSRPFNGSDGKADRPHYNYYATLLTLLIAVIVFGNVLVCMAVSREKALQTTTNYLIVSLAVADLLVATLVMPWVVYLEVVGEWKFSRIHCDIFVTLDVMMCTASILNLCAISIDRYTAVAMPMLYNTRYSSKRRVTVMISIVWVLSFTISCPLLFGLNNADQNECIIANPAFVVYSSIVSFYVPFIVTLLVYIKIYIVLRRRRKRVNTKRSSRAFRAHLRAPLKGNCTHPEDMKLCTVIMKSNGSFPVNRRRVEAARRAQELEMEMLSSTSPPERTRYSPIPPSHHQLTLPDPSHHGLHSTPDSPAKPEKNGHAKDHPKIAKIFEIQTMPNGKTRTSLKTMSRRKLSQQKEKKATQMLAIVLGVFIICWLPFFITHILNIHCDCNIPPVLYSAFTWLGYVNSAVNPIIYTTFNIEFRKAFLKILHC
Summary of the method: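 Membranes from Ltk− mouse fibroblasts stably expressing human D2A receptors, at 80–100 pM receptor. Buffer was 50 mM Tris-HCl, 120 mM NaCl, 5 mM KCl, 1.5 mM CaCl2, 4 mM MgCl2, 1 mM EDTA, pH 7.4. Incubation with [3H]raclopride was 60 min at 22 °C, in duplicate, with 1 μM (+)-butaclamol for nonspecific binding. Bound ligand was separated on GF/B filters; data were fitted by nonlinear regression.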

Rattus norvegicus [13] = assay: Cage leaving response was studied in rats after subcutaneous administration of 32 uM/Kg of compound; 0/4; format: functional
Rattus norvegicus [14] = assay: Flat body posture behavior was studied in rats after subcutaneous administration of 32 uM/Kg of compound; 4/4; format: functional
Summary of the method: (§3)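 Test compounds were given at 32 μmol/kg and the reference 5-HT1A agonist at 1 μmol/kg. Flat body posture, forepaw treading and hind limb abduction were each scored as absent or present. Values are animals showing the behavior out of animals tested, analysed by Fisher's exact test. Male Sprague–Dawley rats, 260–310 g.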

Rattus norvegicus [15] = assay: Forepaw treading (FPT) behavior was studied in rats after subcutaneous administration of 32 uM/Kg of compound; 4/4; format: functional; summary of the method: as §3
Rattus norvegicus [16] = assay: Cage leaving response was studied in rats after subcutaneous administration of 1 uM/Kg of compound; 0/7; format: functional
Rattus norvegicus [17] = assay: Change in body temperature was studied in rats upon subcutaneous administration of 1 uM/Kg of compound; format: functional; summary of the method: as §1
Rattus norvegicus [18] = assay: Flat body posture behavior was studied in rats after subcutaneous administration of 1 uM/Kg of compound; 7/7; format: functional; summary of the method: as §3
Rattus norvegicus [19] = assay: Forepaw treading (FPT) behavior was studied in rats after subcutaneous administration of 1 uM/Kg of compound; 7/7; format: functional; summary of the method: as §3
Rattus norvegicus [20] = assay: Cage leaving response was studied in rats after subcutaneous administration of 32 uM/Kg of compound; 1/5; format: functional
Rattus norvegicus [21] = assay: Flat body posture behavior was studied in rats after subcutaneous administration of 32 uM/Kg of compound; 3/5; format: functional; summary of the method: as §3
Rattus norvegicus [22] = assay: Cage leaving response was studied in rats after subcutaneous administration of 32 uM/Kg of compound; 1/4; format: functional
Rattus norvegicus [23] = assay: Flat body posture behavior was studied in rats after subcutaneous administration of 32 uM/Kg of compound; 0/4; format: functional; summary of the method: as §3
Rattus norvegicus [24] = assay: Forepaw treading (FPT) behavior was studied in rats after subcutaneous administration of 32 uM/Kg of compound; 0/4; format: functional; summary of the method: as §3

| SMILES | Ki [1] [nM] | Change of body temperature (Rattus norvegicus [3]) [°C] | Control (Rattus norvegicus [4]) [%] | Control (Rattus norvegicus [5]) [%] | Control (Rattus norvegicus [6]) [%] | Control (Rattus norvegicus [7]) [%] | Control (Rattus norvegicus [8]) [%] | FPT (Rattus norvegicus [10]) | Ratio (Rattus norvegicus [11]) | Ratio (Rattus norvegicus [12]) | Ki (D(2) dopamine receptor) [nM] | Cage leaving (Rattus norvegicus [13]) | FBP (Rattus norvegicus [14]) | FPT (Rattus norvegicus [15]) | other results |
| --- | --- | --- | --- | --- | --- | --- | --- | --- | --- | --- | --- | --- | --- | --- | --- |
| CCCN(CCC)[C@H]1CCc2cccc(C(=O)OC)c2[C@H]1C | 417 | -0.1 | 112 | 86 | 96 | 97 | 104 | 0 | 131 | 103 | – | – | – | – | Cage leaving (Rattus norvegicus [2]): 2; FBP (Rattus norvegicus [9]): 0 |
| CCCN(CCC)[C@@H]1CCc2cccc(OC)c2[C@@H]1C | 6 | -2.5 | 76 | 108 | 89 | 134 | 121 | – | 70 | 151 | 33.9 | 0 | 4 | 4 | – |
| CCCN(CCC)[C@@H]1CCc2cccc(O)c2C1 | – | – | 80 | 130 | 108 | 109 | 105 | – | – | – | – | – | – | – | Cage leaving (Rattus norvegicus [16]): 0; Change of body temperature (Rattus norvegicus [17]): -2.6 °C; FBP (Rattus norvegicus [18]): 7; FPT (Rattus norvegicus [19]): 7 |
| CCCN(CCC)[C@@H]1CCc2cccc(O)c2[C@@H]1C | – | -0.2 | 88 | 121 | 83 | 225 | 196 | – | 72 | 275 | 30 | 0 | 4 | 4 | – |
| CCCN(CCC)[C@@H]1CCc2ccccc2[C@@H]1C | 49 | -0.7 | 92 | 94 | 95 | 152 | 168 | 0 | 98 | 164 | 87 | – | – | – | Cage leaving (Rattus norvegicus [20]): 1; FBP (Rattus norvegicus [21]): 3 |
| CCCN(CCC)[C@H]1CCc2cccc(OC)c2[C@H]1C | 285 | -1.2 | 79 | 81 | 118 | 80 | 53 | – | 96 | 69 | 1050 | – | – | – | Cage leaving (Rattus norvegicus [22]): 1; FBP (Rattus norvegicus [23]): 0; FPT (Rattus norvegicus [24]): 0 |
